# Laboratory results published in ChEMBL document CHEMBL4033667, “Design, synthesis, and identification of a novel napthalamide-isoselenocyanate compound NISC-6 as a dual Topoisomerase-IIα and Akt pathway inhibitor, and evaluation of its anti-melanoma activity” (Eur J Med Chem, 2017).
# The source made the active and inactive calls. The rule behind the calls is not given here.
# Columns and labels:
# [1] = Antiproliferative activity against human 1205 Lu cells harboring BRAF V600E mutant after 72 hrs by MTT assay; format: functional, cell-based
# Procedure, shortened: (§1)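 MTT viability in melanoma lines grown in DMEM with 10% FBS and pen/strep at 37 °C, 5% CO2. 3000 cells/well, settled overnight, then exposed to compound (0 to 50 µM) in triplicate for 24, 48 or 72 h. MTT (5.0 mg/mL solution) added 3 h before termination. IC50 from non-linear regression (variable slope), mean ± SD.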
# [2] = Antiproliferative activity against human 1205 Lu cells harboring BRAF V600E mutant after 24 hrs by MTT assay; format: functional, cell-based; procedure, shortened: as §1
# [3] = Antiproliferative activity against human A375M cells harboring BRAF V600E mutant after 24 hrs by MTT assay; format: functional, cell-based; procedure, shortened: as §1
# CHL-1 [4] = test: Antiproliferative activity against human CHL-1 cells harboring wild type BRAF after 72 hrs by MTT assay; format: functional, cell-based; conditions: CHL-1, 72 h; procedure, shortened: as §1
# UACC-903 [5] = test: Antiproliferative activity against human UACC-903 cells harboring BRAF V600E mutant after 24 hrs by MTT assay; format: functional, cell-based; conditions: UACC-903, 24 h; procedure, shortened: as §1
# [6] = Antiproliferative activity against human A375M cells harboring BRAF V600E mutant after 72 hrs by MTT assay; format: functional, cell-based; procedure, shortened: as §1
# [7] = Antiproliferative activity against human A375M cells harboring BRAF V600E mutant after 48 hrs by MTT assay; format: functional, cell-based; procedure, shortened: as §1
# [8] = Antiproliferative activity against human 1205 Lu cells harboring BRAF V600E mutant after 48 hrs by MTT assay; format: functional, cell-based; procedure, shortened: as §1
# CHL-1 [9] = test: Antiproliferative activity against human CHL-1 cells harboring wild type BRAF after 24 hrs by MTT assay; format: functional, cell-based; conditions: CHL-1, 24 h; procedure, shortened: as §1
# UACC-903 [10] = test: Antiproliferative activity against human UACC-903 cells harboring BRAF V600E mutant after 48 hrs by MTT assay; format: functional, cell-based; conditions: UACC-903, 48 h; procedure, shortened: as §1
# UACC-903 [11] = test: Antiproliferative activity against human UACC-903 cells harboring BRAF V600E mutant after 72 hrs by MTT assay; format: functional, cell-based; conditions: UACC-903, 72 h; procedure, shortened: as §1
# CHL-1 [12] = test: Antiproliferative activity against human CHL-1 cells harboring wild type BRAF after 48 hrs by MTT assay; format: functional, cell-based; conditions: CHL-1, 48 h; procedure, shortened: as §1
# [13] = target: DNA topoisomerase 2-alpha (Homo sapiens) (UniProt P11388); test: Inhibition of human DNA topoisomerase 2alpha assessed as decrease in relaxation of supercoiled pBR322 DNA at 0.5 to 5 uM after 1 hr by ethidium bromide staining-based agarose gel electrophoresis
# Procedure, shortened: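 Kit-based relaxation assay: supercoiled plasmid DNA with 4 units of human Topo-IIα in assay buffer plus test agent or DMSO at 37 °C (1 h in legend, 30 min in methods). Stopped with 10% SDS, then proteinase K 15 min at 37 °C. Run on 1% agarose 1-2 h, ethidium bromide 2 h, destain 15 min in TAE, UV imaging.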
# NHDF [14] = test: Cytotoxicity against human NHDF cells assessed as reduction in cell viability at 2.5 uM after 48 hrs by MTT assay; format: cell-based
# Procedure, shortened: (§2)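 nHDF normal fibroblasts grown in serum-free fibroblast basal medium with growth kit and pen/strep/amphotericin B. Treated 48 h at set concentrations, with viability read by MTT assay.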
# NHDF [15] = test: Cytotoxicity against human NHDF cells assessed as reduction in cell viability at 5 uM after 48 hrs by MTT assay; format: cell-based; procedure, shortened: as §2
# Chain of DNA topoisomerase 2-alpha (Homo sapiens) (P11388 whole entry): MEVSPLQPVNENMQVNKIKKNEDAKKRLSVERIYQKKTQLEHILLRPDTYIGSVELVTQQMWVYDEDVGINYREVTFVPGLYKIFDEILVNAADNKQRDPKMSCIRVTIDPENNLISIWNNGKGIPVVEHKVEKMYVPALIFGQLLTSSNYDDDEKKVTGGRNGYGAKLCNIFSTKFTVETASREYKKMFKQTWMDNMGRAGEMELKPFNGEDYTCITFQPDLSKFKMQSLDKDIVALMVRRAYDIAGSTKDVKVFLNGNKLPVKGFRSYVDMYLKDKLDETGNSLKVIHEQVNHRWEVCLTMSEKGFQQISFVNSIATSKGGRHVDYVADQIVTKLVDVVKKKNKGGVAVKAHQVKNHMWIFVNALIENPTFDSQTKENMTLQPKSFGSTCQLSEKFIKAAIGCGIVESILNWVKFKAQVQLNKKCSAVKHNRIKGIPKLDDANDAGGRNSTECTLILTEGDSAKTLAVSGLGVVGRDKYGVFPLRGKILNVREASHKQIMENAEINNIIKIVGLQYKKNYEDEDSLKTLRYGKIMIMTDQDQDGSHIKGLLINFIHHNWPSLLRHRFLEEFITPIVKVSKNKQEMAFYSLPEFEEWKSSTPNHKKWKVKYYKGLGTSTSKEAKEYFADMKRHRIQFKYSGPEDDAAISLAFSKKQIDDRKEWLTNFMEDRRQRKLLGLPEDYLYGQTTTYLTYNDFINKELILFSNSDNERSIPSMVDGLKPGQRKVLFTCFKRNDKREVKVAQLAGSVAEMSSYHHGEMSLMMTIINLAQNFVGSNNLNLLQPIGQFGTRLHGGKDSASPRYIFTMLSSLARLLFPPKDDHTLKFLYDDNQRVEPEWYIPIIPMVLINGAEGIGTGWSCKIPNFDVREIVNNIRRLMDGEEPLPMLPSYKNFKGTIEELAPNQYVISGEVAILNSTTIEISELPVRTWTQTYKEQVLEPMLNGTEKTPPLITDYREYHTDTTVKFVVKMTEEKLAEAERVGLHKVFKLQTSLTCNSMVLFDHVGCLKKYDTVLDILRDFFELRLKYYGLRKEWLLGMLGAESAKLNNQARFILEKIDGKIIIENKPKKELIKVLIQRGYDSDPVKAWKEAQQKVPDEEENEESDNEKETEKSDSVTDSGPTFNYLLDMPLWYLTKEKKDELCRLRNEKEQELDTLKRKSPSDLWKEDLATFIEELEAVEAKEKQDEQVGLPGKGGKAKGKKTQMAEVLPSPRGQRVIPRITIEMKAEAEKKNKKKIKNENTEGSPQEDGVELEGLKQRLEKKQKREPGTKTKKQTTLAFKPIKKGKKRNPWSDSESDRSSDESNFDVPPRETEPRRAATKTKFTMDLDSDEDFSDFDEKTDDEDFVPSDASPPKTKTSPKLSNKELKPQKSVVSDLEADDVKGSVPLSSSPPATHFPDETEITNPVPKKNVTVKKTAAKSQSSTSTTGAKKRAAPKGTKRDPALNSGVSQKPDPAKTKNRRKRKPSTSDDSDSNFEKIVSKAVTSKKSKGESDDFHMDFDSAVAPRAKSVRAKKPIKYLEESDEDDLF
SMILES,IC50 [1],IC50 [2],IC50 [3],IC50 (CHL-1 [4]),IC50 (UACC-903 [5]),IC50 [6],IC50 [7],IC50 [8],IC50 (CHL-1 [9]),IC50 (UACC-903 [10]),IC50 (UACC-903 [11]),IC50 (CHL-1 [12]),inhibition [13],Activity (NHDF [14]),Activity (NHDF [15])
O=C1c2cccc3cccc(c23)C(=O)N1CCN=C=[Se],9.4 µM,11 µM,9.7 µM,7.6 µM,6.3 µM,8 µM,7.8 µM,10.7 µM,6.3 µM,5.5 µM,5.9 µM,6.8 µM,–,–,–
CN(C)CCN1C(=O)c2cccc3cc([N+](=O)[O-])cc(c23)C1=O [MITONAFIDE],0.6 µM,11.1 µM,3.8 µM,0.5 µM,11.4 µM,1.3 µM,1.5 µM,0.9 µM,2.8 µM,0.8 µM,0.5 µM,0.9 µM,Active,< 20%,< 20%
O=C1c2cccc3cc([N+](=O)[O-])cc(c23)C(=O)N1CCN=C=[Se],20.3 µM,21.6 µM,24.8 µM,11 µM,21.6 µM,24 µM,21 µM,19.9 µM,15.3 µM,14.4 µM,15.9 µM,12.6 µM,–,–,–
COc1cc([C@@H]2c3cc4c(cc3[C@@H](O[C@@H]3O[C@@H]5CO[C@@H](C)O[C@H]5[C@H](O)[C@H]3O)[C@H]3COC(=O)[C@H]23)OCO4)cc(OC)c1O,–,–,–,–,–,–,–,–,–,–,–,–,Active,–,–
